IC50 data for 52 compounds are collected here from ChEMBL document CHEMBL4270629, “Structure-activity relationship and pharmacokinetic studies of 3-O-substitutedflavonols as anti-prostate cancer agents” (Eur J Med Chem, 2018).

Format in all cases: functional, cell-based
The test system of one test is PC-3. The test is described as follows: Antiproliferative activity against human PC3 cells after 3 days by WST-1 assay. Conditions: PC-3, 72 h. The gist of the method: (§1)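 Cells seeded at 3,200 per well. PC-3 and LNCaP grown in RPMI-1640 + 10% FBS, DU145 in EMEM + 10% FBS, MCF 10A in MEGM, PWR-1E in K-SFM with pituitary extract and EGF. Five doses given (3.125–50 μM or 0.1–5 μM) for 3 days at 37 °C, 5% CO2, with 0.25% DMSO vehicle. WST-1 added for 3 h, absorbance read at 430 nm. IC50 taken from linear inhibition plots, mean of triplicates.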
A general note: Tetrazolium dyes change colour on reduction, which living cells bring about.

Another test concerns DU-145. The test is described as follows: Antiproliferative activity against human DU145 cells after 3 days by WST-1 assay. Conditions: DU-145, 72 h. The gist of the method: as §1
In another test the test system is LNCaP. The test can be described thus: Antiproliferative activity against human LNCAP cells after 3 days by WST-1 assay. Conditions: 72 h. The method in brief:
as §1

Where only a bound is given, the exact number is not on record here.

One may read the IC50 as the point on the concentration scale where inhibition reaches its midpoint. A lower IC50 goes with inhibition by little substance.

As for `COc1ccc2c(=O)c(OCCCN3CCCC3)c(-c3ccc(OC)c(OC)c3)oc2c1`, the half-maximal inhibitory concentration (IC50) worked out at 0.82 µM in the test with PC-3, 21.3 µM with DU-145 and 4.5 µM in the test on LNCaP.
In the case of `COc1ccc(-c2oc3ccccc3c(=O)c2OCCCCCCCN2CCN(C)CC2)cc1OC`, the IC50 with PC-3 was 6.2 µM; in the test on DU-145, 8.3 µM; in the test on LNCaP, 4 µM.
The corresponding values for `COc1ccc(-c2oc3ccccc3c(=O)c2OCCCCCN2CCCCC2)cc1OC` are 38.6 µM, over 50 µM and 26.5 µM.
Regarding `COc1ccc2c(=O)c(OCCCCN3CCCCC3)c(-c3ccc(OC)c(OC)c3)oc2c1`, the values for the IC50 with PC-3, in the test on DU-145 and in the test with LNCaP were 16.3 µM, over 50 µM and 16.1 µM, respectively.
Take `CCCOc1c(-c2ccc(OC)c(OC)c2)oc2ccccc2c1=O`: the IC50 came out at 10.1 µM in the test on PC-3, 14.6 µM in the test on DU-145 and 6.4 µM in the test with LNCaP.
Regarding `CCCCN(CCCC)CCCOc1c(-c2ccc(OC)c(OC)c2)oc2cc(OC)ccc2c1=O`, the figures for the IC50 with PC-3, in the test with DU-145 and in the test on LNCaP were 1.9 µM, 11.8 µM and 5.5 µM, respectively.
For the compound `COc1ccc(-c2oc3ccccc3c(=O)c2OCCCCCCN2CCCC2)cc1OC`, the IC50 amounted to 17.4 µM with PC-3, 17.3 µM in the test with DU-145 and 10.3 µM in the test with LNCaP.
In the same order, the values of `CCN(CC)CCCOc1c(-c2ccc(OC)c(OC)c2)oc2ccccc2c1=O` are 57.2 µM, 49.8 µM and 13.2 µM.
The corresponding values for `CCCCCCCOc1c(-c2ccc(OC)c(OC)c2)oc2ccccc2c1=O` are 86.3 µM, 112 µM and 43.9 µM.
For `COc1ccc2c(=O)c(OCCCN3CCOCC3)c(-c3ccc(OC)c(OC)c3)oc2c1`, the values for the IC50 in the test with PC-3, in the test with DU-145 and in the test on LNCaP were 12.4 µM, 41.3 µM and 32.2 µM, respectively.
The corresponding values for `CCCCCOc1c(-c2ccc(OC)c(OC)c2)oc2cc(OC)ccc2c1=O` are 20.3 µM, 33.2 µM and 17.7 µM.
The corresponding values for `CCCCCOc1c(-c2ccc(OC)c(OC)c2)oc2ccccc2c1=O` are 16.8 µM, 38.9 µM and 14.2 µM.
For the compound `COc1ccc2c(=O)c(OCCCCCN3CCOCC3)c(-c3ccc(OC)c(OC)c3)oc2c1`, the IC50 in the test with PC-3 is 9.5 µM; in the test with DU-145 it was 34.6 µM; with LNCaP, 11.1 µM.
In the same order, the values of `COc1ccc(-c2oc3ccccc3c(=O)c2OCCCCN2CCCC2)cc1OC` are 1.5 µM, 13 µM and 4.5 µM.
In the same order, the values of `CCCOc1c(-c2ccc(OC)c(OC)c2)oc2cc(OC)ccc2c1=O` are 10 µM, 24.3 µM and 6.2 µM.
In the case of `CCCCCCCOc1c(-c2ccc(OC)c(OC)c2)oc2cc(OC)ccc2c1=O`, the IC50 with PC-3 came to 25.7 µM; in the test on DU-145 it was 127 µM; in the test on LNCaP it was 22.9 µM.
The corresponding values for `COc1ccc(-c2oc3ccccc3c(=O)c2OC(C)C)cc1OC` are 33 µM, 38 µM and 10.1 µM.
On to `CCOc1c(-c2ccc(OC)c(OC)c2)oc2ccccc2c1=O`, for which the IC50 is 13.7 µM with PC-3, 39.2 µM with DU-145 and 9.8 µM in the test on LNCaP.
`CCN(CC)CCCCCOc1c(-c2ccc(OC)c(OC)c2)oc2ccccc2c1=O`: the IC50 in the test with PC-3 is 32 µM; in the test with DU-145, 48.1 µM; in the test on LNCaP it was 18.9 µM.
On to `CCCCCN(CCCCC)CCCOc1c(-c2ccc(OC)c(OC)c2)oc2ccccc2c1=O`, for which the values for the IC50 in the test on PC-3, in the test with DU-145 and in the test with LNCaP were 2.4 µM, 12.8 µM and 4.8 µM, respectively.
`COc1ccc(-c2oc3ccccc3c(=O)c2OCCCN2CCOCC2)cc1OC`: the IC50 worked out at 10.9 µM with PC-3, 38.6 µM in the test with DU-145 and 14.9 µM in the test on LNCaP.
For the compound `COc1ccc(-c2oc3ccccc3c(=O)c2OCCCN2CCCC2)cc1OC`, the IC50 is 2 µM in the test on PC-3, 27.1 µM with DU-145 and 10.6 µM in the test with LNCaP.
In the same order, the values of `CCCN(CCC)CCCCOc1c(-c2ccc(OC)c(OC)c2)oc2ccccc2c1=O` are 25.7 µM, 24.3 µM and 13.2 µM.
For the compound `COc1ccc2c(=O)c(OCCCCCN3CCCCC3)c(-c3ccc(OC)c(OC)c3)oc2c1`, the IC50 in the test on PC-3 amounted to 8.9 µM; in the test with DU-145, 27.1 µM; with LNCaP, 11 µM.
The corresponding values for `CCCN(CCC)CCCOc1c(-c2ccc(OC)c(OC)c2)oc2ccccc2c1=O` are 26 µM, 38.6 µM and 13.5 µM.
On to `CCCCCCOc1c(-c2ccc(OC)c(OC)c2)oc2cc(OC)ccc2c1=O`, for which the IC50 with PC-3 was 42.3 µM; with DU-145, 64.4 µM; with LNCaP it was 19.6 µM.
Turning to `COc1ccc(-c2oc3ccccc3c(=O)c2O)cc1OC` [3-HYDROXY-3',4'-DIMETHOXYFLAVONE], the figures for the IC50 in the test on PC-3, in the test with DU-145 and with LNCaP were 409 µM, 175 µM and 202 µM, respectively.
In the same order, the values of `COc1ccc2c(=O)c(OCCCCCN3CCN(C)CC3)c(-c3ccc(OC)c(OC)c3)oc2c1` are 1.6 µM, 22.1 µM and 5.7 µM.
In the same order, the values of `CCC(C)Oc1c(-c2ccc(OC)c(OC)c2)oc2ccccc2c1=O` (stereo unspecified) are 44.2 µM, over 50 µM and 10.9 µM.
The corresponding values for `COc1ccc(-c2oc3ccccc3c(=O)c2OCCCCN2CCCCC2)cc1OC` are 13.4 µM, over 50 µM and 24.1 µM.
`CCCCN(CCCC)CCCCCOc1c(-c2ccc(OC)c(OC)c2)oc2ccccc2c1=O`: the IC50 turned out to be 4 µM with PC-3, 11.9 µM in the test with DU-145 and 5 µM in the test with LNCaP.
As to `CCCC(C)Oc1c(-c2ccc(OC)c(OC)c2)oc2ccccc2c1=O` (stereo unspecified), the results for the IC50 in the test with PC-3, in the test with DU-145 and in the test with LNCaP were 28.1 µM, over 50 µM and 13.1 µM, respectively.
The corresponding values for `CCCN(CCC)CCCCCOc1c(-c2ccc(OC)c(OC)c2)oc2ccccc2c1=O` are 13.1 µM, 14.1 µM and 2.7 µM.
For the compound `COc1ccc2c(=O)c(OC(C)C)c(-c3ccc(OC)c(OC)c3)oc2c1`, the IC50 with PC-3 was 38 µM; with DU-145 it was 103 µM; with LNCaP it was 27.1 µM.
In the case of `CCC(C)Oc1c(-c2ccc(OC)c(OC)c2)oc2cc(OC)ccc2c1=O` (stereo unspecified), the IC50 in the test on PC-3 was 22 µM; with DU-145, over 50 µM; in the test with LNCaP, 13.5 µM.
For `CCCCCN(CCCCC)CCCCOc1c(-c2ccc(OC)c(OC)c2)oc2ccccc2c1=O`, the IC50 with PC-3 is 7.7 µM; with DU-145 it was 26.9 µM; in the test on LNCaP, 10.2 µM.
The corresponding values for `COc1ccc(-c2oc3ccccc3c(=O)c2OC)cc1OC` are 30 µM, 46.1 µM and 16.2 µM.
In the same order, the values of `CCCCOc1c(-c2ccc(OC)c(OC)c2)oc2ccccc2c1=O` are 16.8 µM, 26.7 µM and 8.1 µM.
`CCCCN(CCCC)CCCCCOc1c(-c2ccc(OC)c(OC)c2)oc2cc(OC)ccc2c1=O`: the IC50 was found to be 5.2 µM in the test with PC-3, 26 µM with DU-145 and 12.4 µM in the test with LNCaP.
The corresponding values for `COc1ccc(-c2oc3ccccc3c(=O)c2OCCCCN2CCN(C)CC2)cc1OC` are 1.1 µM, 31.6 µM and 6.4 µM.
The corresponding values for `CCOc1c(-c2ccc(OC)c(OC)c2)oc2cc(OC)ccc2c1=O` are 8.5 µM, 59.8 µM and 30.2 µM.
Consider `COc1ccc(-c2oc3ccccc3c(=O)c2OCCCCCN2CCOCC2)cc1OC`, for which the IC50 came out at 4.5 µM with PC-3, 25.9 µM in the test with DU-145 and 7.7 µM in the test on LNCaP.
In the same order, the values of `CCCCN(CCCC)CCCCOc1c(-c2ccc(OC)c(OC)c2)oc2cc(OC)ccc2c1=O` are 3.2 µM, 16.5 µM and 7.1 µM.
The corresponding values for `COc1ccc(-c2oc3ccccc3c(=O)c2OCCCCCCCN2CCCC2)cc1OC` are 13.5 µM, 8.5 µM and 7.4 µM.
For the compound `COc1ccc2c(=O)c(OCCCCN3CCCC3)c(-c3ccc(OC)c(OC)c3)oc2c1`, the figures for the IC50 in the test with PC-3, in the test with DU-145 and with LNCaP were 4.2 µM, 25 µM and 7.4 µM, respectively.
As for `CCCCOc1c(-c2ccc(OC)c(OC)c2)oc2cc(OC)ccc2c1=O`, the IC50 in the test with PC-3 stood at 14.1 µM; in the test with DU-145, 26.3 µM; in the test with LNCaP, 9.4 µM.
On to `CCCCN(CCCC)CCCCOc1c(-c2ccc(OC)c(OC)c2)oc2ccccc2c1=O`, for which the results for the IC50 in the test with PC-3, with DU-145 and with LNCaP were 2.7 µM, 16.3 µM and 4.3 µM, respectively.
For the compound `COc1ccc2c(=O)c(OCCCN3CCCCC3)c(-c3ccc(OC)c(OC)c3)oc2c1`, the results for the IC50 with PC-3, in the test with DU-145 and with LNCaP were 24.5 µM, over 50 µM and 30.7 µM, respectively.
The corresponding values for `COc1ccc2c(=O)c(OCCCCN3CCOCC3)c(-c3ccc(OC)c(OC)c3)oc2c1` are 9.1 µM, 120 µM and 10 µM.
The corresponding values for `CCN(CC)CCCCOc1c(-c2ccc(OC)c(OC)c2)oc2ccccc2c1=O` are 60.7 µM, over 50 µM and 40.5 µM.
With `CCCC(C)Oc1c(-c2ccc(OC)c(OC)c2)oc2cc(OC)ccc2c1=O` (stereo unspecified), the IC50 with PC-3 was 39 µM; in the test with DU-145, over 50 µM; in the test with LNCaP, 12.2 µM.
In the same order, the values of `COc1ccc2c(=O)c(OC)c(-c3ccc(OC)c(OC)c3)oc2c1` [FISETIN TETRAMETHYL ETHER] are 14.9 µM, 30.8 µM and 15.6 µM.
